We go through one compound from ChEMBL document CHEMBL1811845, “Modulation of GABAA-receptors by honokiol and derivatives: subtype selectivity and structure-activity relationship” (J Med Chem, 2011).

The target in data set [1] is Gamma-aminobutyric acid receptor subunit alpha-1/ beta-1 (Homo sapiens) (UniProt P14867+P18505). As to the kind of experiment: Modulation of GABA Aalpha1beta1 receptor expressed in Xenopus laevis oocytes assessed as potentiation of GABA-induced chloride current at holding potential -70 mV by two-microelectrode voltage clamp technique relative to GABA. Format: cell-based. To be noted: Oocyte. In outline:
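Stage V–VI female Xenopus oocytes were defolliculated with collagenase and injected with α1 and β1 cRNA at a 3:1 ratio. Oocytes were held at 18 °C in ND96, pH 7.4. Enhancement was (I(GABA+compound)/IGABA)−1, and EC50 and nH came from Hill fits. DMSO was ≤0.3% and matched in controls.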

Data set [2] can be described thus: Octanol-water partition coefficient, log P of the compound. The following applies: read-out: logP. Format: physicochemical.
Data set [3] has as its target T1, Gamma-aminobutyric acid receptor subunit alpha-1/ beta-1 (Homo sapiens, UniProt P14867+P18505).
T1 sequence (P14867 whole entry): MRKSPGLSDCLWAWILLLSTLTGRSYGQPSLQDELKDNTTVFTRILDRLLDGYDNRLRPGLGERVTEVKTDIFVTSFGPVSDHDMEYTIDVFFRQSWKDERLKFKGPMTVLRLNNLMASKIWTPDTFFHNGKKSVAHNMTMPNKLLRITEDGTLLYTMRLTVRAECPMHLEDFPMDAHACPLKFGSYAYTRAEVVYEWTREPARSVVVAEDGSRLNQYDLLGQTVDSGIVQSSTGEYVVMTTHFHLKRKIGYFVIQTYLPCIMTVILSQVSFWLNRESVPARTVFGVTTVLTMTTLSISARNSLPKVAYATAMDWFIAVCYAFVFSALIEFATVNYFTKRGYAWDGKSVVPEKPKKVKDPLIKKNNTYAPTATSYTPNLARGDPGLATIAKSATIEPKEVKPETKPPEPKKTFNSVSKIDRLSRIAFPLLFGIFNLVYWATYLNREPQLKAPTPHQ
T1 sequence (P18505 whole entry): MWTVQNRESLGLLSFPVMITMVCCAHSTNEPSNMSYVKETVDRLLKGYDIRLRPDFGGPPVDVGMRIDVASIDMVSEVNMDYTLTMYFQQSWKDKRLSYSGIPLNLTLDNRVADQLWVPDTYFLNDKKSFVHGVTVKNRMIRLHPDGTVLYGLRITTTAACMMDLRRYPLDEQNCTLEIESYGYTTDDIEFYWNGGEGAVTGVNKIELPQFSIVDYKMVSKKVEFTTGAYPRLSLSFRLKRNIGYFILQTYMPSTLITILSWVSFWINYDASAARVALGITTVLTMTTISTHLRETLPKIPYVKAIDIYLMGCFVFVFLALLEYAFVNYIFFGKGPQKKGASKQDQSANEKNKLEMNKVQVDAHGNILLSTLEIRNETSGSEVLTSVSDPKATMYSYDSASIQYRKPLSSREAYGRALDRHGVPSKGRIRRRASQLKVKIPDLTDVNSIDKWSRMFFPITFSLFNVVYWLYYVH
Kind of data set: Modulation of GABA Aalpha1beta1 receptor expressed in Xenopus laevis oocytes assessed as potentiation of GABA-induced chloride current at holding potential -70 mV by two-microelectrode voltage clamp technique. Format: cell-based, Oocyte. The method, boiled down: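 Stage V–VI Xenopus oocytes were injected with subunit cRNAs, with α1 and β1 mixed 3:1 for α1β1, and kept at +18 °C in modified ND96 at pH 7.4. Two-electrode voltage clamp was run at -70 mV and ambient temperature. Test GABA gave 3–7% of maximal current, set for each oocyte. Enhancement was (I(GABA+compound)/IGABA) − 1. EC50 came from a Hill fit. DMSO (max 0.3%) was matched in controls.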

Data set [4] deals with Gamma-aminobutyric acid receptor subunit alpha-3/ beta-2 (Homo sapiens) (UniProt P47870+P34903). As to the kind of experiment: Modulation of GABA Aalpha3beta2 receptor expressed in Xenopus laevis oocytes assessed as potentiation of GABA-induced chloride current at holding potential -70 mV by two-microelectrode voltage clamp technique relative to GABA. To be noted: Oocyte. Format: cell-based. The method, boiled down:
(§1)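 Oocytes were injected with α1, α2, α3 or α5 plus β2 cRNA at a 1:1 ratio and stored at 18 °C in ND96, pH 7.4. Enhancement was (I(GABA+compound)/IGABA)−1, and concentration-response data were Hill-fitted for EC50 and nH. Matched DMSO was ≤0.3%.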

For data set [5], the target named is GABA-A receptor; GABA-A site (alpha1/beta2 interface) (Homo sapiens) (UniProt P14867+P47870). As to the kind of experiment: Modulation of GABA Aalpha1beta2 receptor expressed in Xenopus laevis oocytes assessed as potentiation of GABA-induced chloride current at holding potential -70 mV by two-microelectrode voltage clamp technique relative to GABA. Format: cell-based. The following applies: Oocyte. The method, boiled down: as §1

The target of data set [6] is T2, GABA-A receptor; GABA-A site (alpha1/beta2 interface) (Homo sapiens, UniProt P14867+P47870).
T2 sequence (P14867 whole entry): T1 sequence (P14867 whole entry)
T2 sequence (P47870 whole entry): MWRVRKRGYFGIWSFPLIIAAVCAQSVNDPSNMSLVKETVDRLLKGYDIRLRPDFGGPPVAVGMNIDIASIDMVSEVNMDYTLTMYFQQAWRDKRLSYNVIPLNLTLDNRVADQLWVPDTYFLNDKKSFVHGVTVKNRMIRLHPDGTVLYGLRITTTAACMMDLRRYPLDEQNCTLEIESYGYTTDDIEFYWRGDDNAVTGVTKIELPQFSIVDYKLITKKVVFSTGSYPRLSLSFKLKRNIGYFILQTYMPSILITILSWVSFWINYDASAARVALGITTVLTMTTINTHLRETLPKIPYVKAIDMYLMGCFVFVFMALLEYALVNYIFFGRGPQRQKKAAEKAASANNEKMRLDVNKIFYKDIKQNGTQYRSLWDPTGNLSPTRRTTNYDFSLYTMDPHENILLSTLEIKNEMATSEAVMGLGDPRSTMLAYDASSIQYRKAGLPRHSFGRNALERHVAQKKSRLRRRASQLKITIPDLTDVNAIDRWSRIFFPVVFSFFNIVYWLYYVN
As to the kind of experiment: Modulation of GABA Aalpha1beta2 receptor expressed in Xenopus laevis oocytes assessed as potentiation of GABA-induced chloride current at holding potential -70 mV by two-microelectrode voltage clamp technique. Type of data set: cell-based, Oocyte. The method, boiled down: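 Stage V–VI Xenopus oocytes, defolliculated with 2 mg/mL collagenase, injected with α(1, 2, 3 or 5) and β2 cRNAs mixed 1:1, then kept at 18 °C in ND96 (pH 7.4). Enhancement = I(GABA+compound)/IGABA − 1. Curves were Hill-fitted for EC50. Bath DMSO was at most 0.3%, matched in controls.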

The test system of a further data set is Oocyte. As to the kind of experiment: Modulation of GABA alpha1beta2gamma2s receptor expressed in Xenopus laevis oocytes assessed as potentiation of GABA-induced chloride current at holding potential -70 mV by two-microelectrode voltage clamp technique relative to GABA. Format: cell-based. In outline:
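Oocytes were injected with α1, β2 and γ2s cRNAs mixed 1:1:10 and stored at 18 °C in ND96 (pH 7.4). GABA was applied at a concentration giving 3–7% of maximal current, determined for each oocyte. Enhancement was taken as (I(GABA+compound)/IGABA) − 1. Concentration–response data were fitted to a Hill equation. Control solutions carried equal DMSO, at most 0.3%.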

The logP is the decadic logarithm of the partition coefficient of the neutral form, usually between octanol and water. As a reminder, the EC50 is the midpoint of the concentration-response curve.

For the compound `C=CCc1ccc(O)c(-c2ccc(O)c(CC=C)c2)c1` [HONOKIOL], the Smax is 260% in data set [1], 2390% in data set [4], 1030% in data set [5] and 1320% with Oocyte. The lipophilicity (logP) in data set [2] came to 5.16. For the same compound, the EC50 in data set [3] came out at 57 µM; in data set [6] it was 39.3 µM.
